# Laboratory results: ChEMBL document CHEMBL1165862, “Synthesis and pharmacological evaluation of novel 5-substituted-1-(phenylsulfonyl)-2-methylbenzimidazole derivatives as anti-inflammatory and analgesic agents” (Eur J Med Chem, 2010)
# Experiments:
# Rattus norvegicus [1] = assay: Antiinflammatory activity in Sprague-Dawley rat assessed as reduction of carrageenan-induced paw edema at 200 mg/kg, po administered 30 mins before carrageenan challenge measured after 1 hr by mercury displacement method relative to control; format: functional; parameters: scale not given: the % may be the effect or the level left
# In short: (§1)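 Rats (150–230 g; groups of six), paw edema induced with 1.0% carrageenan. Compounds given p.o. as suspensions in 2% sodium CMC 30 min before carrageenan, test compounds at 200 mg/kg and indomethacin standard at 50 mg/kg; 2% CMC served as control. Paw volume measured by mercury-displacement plethysmography. Mean ± SEM of six animals.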
# Mus musculus = assay: Analgesic activity in albino mouse assessed as protection against acetic acid-induced writhing at 100 mg/kg, po administered 30 mins prior to acetic acid challenge measured after 15 mins; format: functional
# In short: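 Albino mice of either sex, 20–25 g, groups of six. Dosed orally as suspension in 2% CMC 30 min before i.p. acetic acid (0.6% v/v in distilled water, 1 mL/kg); controls given 2% CMC alone, standard acetyl salicylic acid. Writhes per animal counted for 15 min; activity expressed as percentage protection. Mean ± SEM, n = 6.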
# Rattus norvegicus [2] = assay: Gastrointestinal toxicity in Sprague-Dawley rat assessed as lengths of longest diameters of lesions at 20 mg/kg, po after 6 hrs; format: organism-based; parameters: dose 20 mg/kg, route oral; settings: in vivo
# In short: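 SD rats of either sex (150–200 g), groups of six; dosed orally in 0.1% Tween 80, vehicle as control. Stomachs taken 6 h later, ligated and stored overnight in 2% v/v formol saline. Next day opened along greater curvature, washed in warm water and viewed under 3-fold magnifier. Longest lesion diameters summed per animal as total lesion score (mm); group mean ± SEM.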
# Rattus norvegicus [3] = assay: Antiinflammatory activity in Sprague-Dawley rat assessed as reduction of carrageenan-induced paw edema at 50 mg/kg, po administered 30 mins before carrageenan challenge measured after 1 hr by mercury displacement method relative to control; format: functional; parameters: scale not given: the % may be the effect or the level left; in short: as §1
SMILES,Activity (Rattus norvegicus [1]) [%],Activity (Mus musculus) [%],Activity (Rattus norvegicus [2]) [mm],Activity (Rattus norvegicus [3]) [%]
CCNc1ccc2c(c1)nc(C)n2S(=O)(=O)c1ccccc1,7.2,,,
Cc1nc2cc(NCc3ccc(Cl)cc3)ccc2n1S(=O)(=O)c1ccccc1,9.2,,,
Cc1nc2cc(NCc3ccc([N+](=O)[O-])cc3)ccc2n1S(=O)(=O)c1ccccc1,10.8,,,
Cc1nc2cc(NCc3ccccc3Cl)ccc2n1S(=O)(=O)c1ccccc1,8.6,,,
Cc1nc2cc(Nc3ccccc3N)ccc2n1S(=O)(=O)c1ccccc1,37,55.3,14,
Cc1nc2cc(NCc3ccc(N)cc3)ccc2n1S(=O)(=O)c1ccccc1,33.7,,15,
CCCCNc1ccc2c(c1)nc(C)n2S(=O)(=O)c1ccccc1,7.9,,,
Cc1nc2cc(Nc3ccc(N)cc3)ccc2n1S(=O)(=O)c1ccccc1,39.7,56.9,16,
CCCNc1ccc2c(c1)nc(C)n2S(=O)(=O)c1ccccc1,7.7,,,
CC(=O)Oc1ccccc1C(=O)O [ASPIRIN],,57.8,,
COc1ccc2c(c1)c(CC(=O)O)c(C)n2C(=O)c1ccc(Cl)cc1 [INDOMETHACIN],,,26,43.4
Cc1nc2cc(Nc3ccc([N+](=O)[O-])cc3)ccc2n1S(=O)(=O)c1ccccc1,10.6,,,
CNc1ccc2c(c1)nc(C)n2S(=O)(=O)c1ccccc1,6.7,,,
Cc1nc2cc(Nc3ccccc3[N+](=O)[O-])ccc2n1S(=O)(=O)c1ccccc1,10.2,,,
